{
  "source": "paper PMC5715471",
  "about": "(ACS chemical neuroscience, 2017)",
  "key": {"[1]": {"molecular_target": "T1, σ2R/Tmem97 (Rattus norvegicus, UniProt Q5U3Y7)", "T1 sequence (Q5U3Y7 1-176)": "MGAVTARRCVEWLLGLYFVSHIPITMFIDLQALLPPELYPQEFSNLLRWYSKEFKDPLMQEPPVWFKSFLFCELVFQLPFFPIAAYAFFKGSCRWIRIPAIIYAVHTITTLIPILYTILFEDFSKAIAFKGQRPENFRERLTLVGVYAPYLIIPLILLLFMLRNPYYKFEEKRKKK", "test": "Sigma 2 receptor competition binding with [3H]-ditolylguanidine", "conditions": "σ2R from rat PC12 cells"}, "[2]": {"test": "Blood brain barrier crossing", "type": "in vivo", "conditions": "no data or reference given"}, "[3]": {"system": "mouse spared nerve injury (SNI) model", "test": "Mechanical sensitivity", "type": "in vivo", "conditions": "for effect on SNI-induced mechanical hypersensitivity: single IT injection, 10 μg, vs vehicle; for time after IT injection at which efficacy was seen (onset) / time through which antipain effect persisted: IT 10 μg", "in_short": "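Male C57Bl6/J mice with SNI (peroneal and tibial sciatic branches cut, sural spared), confirmed hypersensitive 2 weeks post-surgery and screened 21–60 days after SNI. Single intrathecal 10 μg in 5 μL saline (DMSO <5%, vehicle DMSO-matched). Blinded hindpaw von Frey, modified up–down, at set times. n = 4–11. Mean ± SEM; two-way ANOVA with Bonferroni. Repeat injections ≥14 days apart.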"}, "[4]": {"system": "SK-N-SH neuroblastoma cells", "conditions": "cited from earlier work"}, "[5]": {"system": "mouse spared nerve injury (SNI) model", "test": "Mechanical sensitivity", "type": "in vivo", "conditions": "IV 100 mg/kg", "in_short": "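Male C57Bl6/J SNI mice, hindpaw mechanical hypersensitivity confirmed 2 weeks post-surgery. Tail-vein IV injection in 100 μL sterile saline (DMSO stock diluted; vehicle DMSO-matched): test compound 10 mg/kg, gabapentin 100 mg/kg, or vehicle, n = 6 each. Blinded von Frey testing (modified up–down) at set time points. Mean ± SEM; two-way ANOVA with Bonferroni post hoc.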"}, "[6]": {"conditions": "in vivo; cited from earlier work"}},
  "note": "Where two headings read alike, the source gives them in different places.",
  "data": [
    {"smiles": "FC(F)(F)c1ccc(-c2ccc3c(c2)C2CC3CCCN2C2CCCC2)cc1", "note": "(racemic) [DKR-1051, (±)-2-Cyclopentyl-9-(4-(trifluoromethyl)phenyl)-1,2,3,4,5,6-hexa-hydro-1,6-methanobenzo[c]azocine]", "values": [
      {"measurement": "affinity at σ2R/Tmem97 (in words)", "setting": "[1]", "result": "high affinity"},
      {"measurement": "blood brain barrier crossing", "setting": "[2]", "result": "cross the blood brain barrier"},
      {"measurement": "time of peak relief of mechanical hypersensitivity after dosing", "setting": "[3]; IT", "result": 48, "unit": "h"},
      {"measurement": "effect on SNI-induced mechanical hypersensitivity", "setting": "[3]", "result": "significant antimechanical hypersensitivity effects at either 24 or 48 h"},
      {"measurement": "effect on intracellular Ca2+", "setting": "[4]; SK-N-SH neuroblastoma cells", "result": "induces a rapid Ca^2+ transient"}
    ]},
    {"smiles": "c1ccc(CCN2CCC3CC2c2ccccc23)cc1", "note": "(racemic) [JSS-1027, (±)-2-Phenethyl-2,3,4,5-tetrahydro-1H-1,5-methanobenzo[c]-azepine]", "values": [
      {"measurement": "affinity at σ2R/Tmem97 (in words)", "setting": "[1]", "result": "low nM range"},
      {"measurement": "time after IT injection at which efficacy was seen (onset)", "setting": "[3]", "result": 48, "unit": "h"},
      {"measurement": "time through which antipain effect persisted", "setting": "[3]", "result": 120, "unit": "h"},
      {"measurement": "effect on SNI-induced mechanical hypersensitivity", "setting": "[3]", "result": "significantly different from vehicle"}
    ]},
    {"smiles": "CN1CCC2CC1c1cc(N3CCOCC3)ccc12", "note": "(racemic) [JWG-1014, (±)-2-Methyl-2,3,4,5-tetrahydro-1H-1,5-methanobenzo[c]-azepin-8-yl)morpholine]", "values": [
      {"measurement": "time after IT injection at which efficacy was seen (onset)", "setting": "[3]", "result": 48, "unit": "h"},
      {"measurement": "time through which antipain effect persisted", "setting": "[3]", "result": 120, "unit": "h"},
      {"measurement": "effect on SNI-induced mechanical hypersensitivity", "setting": "[3]", "result": "significantly different from vehicle"}
    ]},
    {"smiles": "Clc1ccc2c(c1)C1CC2CCCN1CC1CCCCC1", "note": "(racemic) [MFG-1046, (±)-9-Chloro-2-(cyclohexylmethyl)-1,2,3,4,5,6-hexahydro-1,6-methanobenzo[c]azocine]", "values": [
      {"measurement": "affinity at σ2R/Tmem97 (in words)", "setting": "[1]", "result": "low nM range"},
      {"measurement": "time after IT injection at which efficacy was seen (onset)", "setting": "[3]", "result": 24, "unit": "h"},
      {"measurement": "time through which antipain effect persisted", "setting": "[3]", "result": 72, "unit": "h"},
      {"measurement": "effect on SNI-induced mechanical hypersensitivity", "setting": "[3]", "result": "significantly different from vehicle"}
    ]},
    {"smiles": "NCC1(CC(=O)O)CCCCC1", "note": "[Gabapentin, reference compound]", "values": [
      {"measurement": "effect on SNI-induced mechanical hypersensitivity", "setting": "[5]; 1 and 3 h after injection", "result": "completely reversed mechanical hypersensitivity"},
      {"measurement": "mechanical hypersensitivity state", "setting": "[5]; 24 h after injection", "result": "fully mechanically hypersensitive again"}
    ]},
    {"smiles": "CN1CCN(c2ccc3c(c2)[C@H]2C[C@@H]3CCN2C(=O)OCc2ccccc2)CC1", "note": "[SAS-0132]", "values": [
      {"measurement": "blood brain barrier crossing", "setting": "[6]", "result": "cross the blood brain barrier"},
      {"measurement": "effect of co-administration on antinociceptive action of UKH-1114", "setting": "[3]; SAS-0132 10 μg IT given at the same time as UKH-1114 10 μg", "result": "completely blocked the effect seen with UKH-1114 given alone"},
      {"measurement": "effect of pretreatment on DKR-1051-induced Ca2+ transient", "setting": "[4]; SK-N-SH neuroblastoma cells pretreated with SAS-0132", "result": "attenuated"}
    ]},
    {"smiles": "Fc1ccc(-n2cc(CCCCN3CCC4(CC3)OCc3ccccc34)c3ccccc32)cc1", "note": "[Siramesine, reference compound]", "values": [
      {"measurement": "effect on SNI-induced mechanical hypersensitivity", "setting": "[3]", "result": "small inhibitory effect on mechanical hypersensitivity that was significant at 24 and 48 h"}
    ]}
  ]
}
